ChEMBL document CHEMBL4316643, “Sesquiterpenes from an Eastern African Medicinal Mushroom Belonging to the Genus Sanghuangporus” (J Nat Prod, 2019)
In brackets after ≈: the same amount, converted by molar mass. Activity calls are given as the source filed them. The calls are words filed in the database; no cut-off is given here.

Key:
Bacillus subtilis = assay: Antimicrobial activity against Bacillus subtilis DSM 10 by serial dilution assay; type: functional
Micrococcus luteus = assay: Antimicrobial activity against Micrococcus luteus DSM 1790 by serial dilution assay; type: functional
[1] = test system: Mycolicibacterium smegmatis; assay: Antimicrobial activity against Mycobacterium smegmatis DSM 43524 by serial dilution assay; type: functional
Staphylococcus aureus = assay: Antimicrobial activity against Staphylococcus aureus DSM 346 by serial dilution assay; type: functional
Mucor hiemalis = assay: Antimicrobial activity against Mucor hiemalis DSM 2656 by serial dilution assay; type: functional
In short: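 Serial dilution MIC assay in 96-well plates using YM medium for the filamentous fungus; starting concentration 300 μg/mL.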

KB 3-1 = assay: Cytotoxicity in human KB 3.1 cells; type: functional, cell-based
In short: (§1)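 In vitro cytotoxicity against mouse fibroblast L929 and HeLa-derived KB-3.1 cells; serial dilutions from a starting concentration of 37 μg/mL; IC50 determined.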

L929 = assay: Cytotoxicity in mouse L929 cells; type: functional, cell-based; in short: as §1
[2] = Homo sapiens, KB 3-1, read-out: IC50
[3] = Mus musculus, L929, read-out: IC50

C=C([C@H]1CC=C(C)CC1)[C@H](O)[C@@H](O)/C=C(\C)C(=O)O
MIC (Bacillus subtilis): inactive
MIC (Micrococcus luteus): inactive
MIC [1]: inactive
MIC (Staphylococcus aureus): 100 µg/mL (≈ 375 µM)
MIC (Mucor hiemalis): 100 µg/mL (≈ 375 µM)
IC50 (KB 3-1; [2]): 173 µM

C=C1CCC[C@@](C)(CO)[C@@H]1CC/C(=C/CO)CO
MIC (Bacillus subtilis): inactive
MIC (Micrococcus luteus): inactive
MIC [1]: inactive
MIC (Staphylococcus aureus): inactive
MIC (Mucor hiemalis): 50 µg/mL (≈ 197 µM)
IC50 (L929; l929): Not Active
IC50 (KB 3-1; kb 3-1): Not Active

CN(C)[C@@H]1C(O)=C(C(N)=O)C(=O)[C@@]2(O)C(O)=C3C(=O)c4c(O)cccc4[C@@](C)(O)[C@H]3[C@H](O)[C@@H]12 [OXYTETRACYCLINE]
MIC (Micrococcus luteus): 0.4 µg/mL (≈ 0.869 µM)
MIC (Staphylococcus aureus): 0.4 µg/mL (≈ 0.869 µM)

NYSTATIN
MIC (Mucor hiemalis): 16.7 µg/mL

O=C(O)/C=C/c1ccc(O)cc1 [COUMARIC ACID]
MIC (Bacillus subtilis): inactive
MIC (Micrococcus luteus): inactive
MIC [1]: inactive
MIC (Staphylococcus aureus): inactive
MIC (Mucor hiemalis): 50 µg/mL (≈ 305 µM)
IC50 (L929; l929): Not Active
IC50 (KB 3-1; kb 3-1): Not Active

C=C1CCCC(C)(C)[C@@H]1CC/C(=C/CO)CO
MIC (Bacillus subtilis): 100 µg/mL (≈ 420 µM)
MIC (Micrococcus luteus): 100 µg/mL (≈ 420 µM)
MIC [1]: inactive
MIC (Staphylococcus aureus): 100 µg/mL (≈ 420 µM)
MIC (Mucor hiemalis): 25 µg/mL (≈ 105 µM)
IC50 (L929; [3]): 118 µM
IC50 (KB 3-1; [2]): 79.8 µM

C=C1CCC[C@@](C)(CO)[C@@H]1CCc1ccoc1
MIC (Bacillus subtilis): 75 µg/mL (≈ 320 µM)
IC50 (L929; [3]): 59.8 µM
IC50 (KB 3-1; [2]): 27.8 µM

CC1=CC[C@H]([C@@](C)(O)[C@@H](O)C/C=C(\C)C(=O)O)CC1
MIC (Bacillus subtilis): inactive
MIC (Micrococcus luteus): inactive
MIC [1]: inactive
MIC (Staphylococcus aureus): inactive
MIC (Mucor hiemalis): 50 µg/mL (≈ 186 µM)

NC[C@H]1O[C@H](O[C@H]2[C@H](O)[C@@H](O[C@H]3O[C@H](CO)[C@@H](O)[C@H](N)[C@H]3O)[C@H](N)C[C@@H]2N)[C@H](O)[C@@H](O)[C@@H]1O [KANAMYCIN]
MIC [1]: 0.4 µg/mL (≈ 0.826 µM)

CC1=CC[C@H]([C@@](C)(O)[C@@H](O)[C@@H](O)/C=C(\C)C(=O)O)CC1
MIC (Bacillus subtilis): inactive
MIC (Micrococcus luteus): inactive
MIC [1]: inactive
MIC (Staphylococcus aureus): inactive
MIC (Mucor hiemalis): inactive

C/C(=C\c1csc(C)n1)[C@@H]1C[C@@H]2O[C@]2(C)CCC[C@H](C)[C@H](O)[C@@H](C)C(=O)C(C)(C)[C@@H](O)CC(=O)O1 [PATUPILONE]
IC50 (L929; [3]): 0.00275 µM
IC50 (KB 3-1; [2]): 6.5e-05 µM

O=C(O)c1cn(C2CC2)c2cc(N3CCNCC3)c(F)cc2c1=O [CIPROFLOXACIN]
MIC (Bacillus subtilis): 3.1 µg/mL (≈ 9.36 µM)

C=C1CCC[C@@](C)(C(=O)O)[C@@H]1CCc1ccoc1
MIC (Bacillus subtilis): 75 µg/mL (≈ 302 µM)
MIC (Micrococcus luteus): inactive
MIC [1]: inactive
MIC (Staphylococcus aureus): inactive
MIC (Mucor hiemalis): 50 µg/mL (≈ 201 µM)
IC50 (L929; l929): Not Active
IC50 (KB 3-1; [2]): 141 µM
